In data set [1] the target is Cyclin-dependent kinase 4 (Homo sapiens, UniProt P11802). Put plainly: Inhibition of CDK4-mediated retinoblastoma protein phosphorylation by dose-response curve analysis. The procedure, abridged:
(§1)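 Kinase assay read as Rb phosphorylation by cyclin D1-CDK4 or cyclin E-CDK2. IC50 is the concentration (μg/mL) giving 50% inhibition of Rb phosphorylation, read from the dose-response curve. Values are means of at least two determinations.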

Data set [2] addresses Cyclin-dependent kinase 2 (Homo sapiens, UniProt P24941). Description: Inhibition of CDK2-mediated retinoblastoma protein phosphorylation by dose-response curve analysis. The method, boiled down:
as §1

The subject of data set [3] is HCT-116. Put plainly: Antiproliferative activity against human HCT116 cells by dose-response curve analysis. The class given is functional, cell-based. The procedure, abridged: (§2)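 Cell growth inhibition measured from dose-response curves at ten concentrations. IC50 is the concentration giving 50% growth inhibition, read from these curves.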
A further data set has as its system PC-6. Put plainly: Antiproliferative activity against human PC6 cells by dose-response curve analysis. The class given is functional, cell-based. The procedure, abridged: as §2
A short description of data set [4]: Aqueous solubility in water. The class given is physicochemical.
A further data set deals with WiDr. Put plainly: Antiproliferative activity against human WiDr cells by MTT assay. Type of data set: functional, cell-based. The method, boiled down: as §2
(In general: Formazan colour is commonly taken as a measure of viable cells.)

A further data set concerns DLD-1. Put plainly: Antiproliferative activity against human DLD1 cells by MTT assay. The class given is functional, cell-based. The method, boiled down: as §2
The subject of data set [5] is HCT-116. Put plainly: Antiproliferative activity against docetaxal-resistant human HCT116 cells by MTT assay. The class given is functional, cell-based. The method, boiled down: as §2
The subject of data set [6] is HCT-116. Description: Antiproliferative activity against SN2-3-resistant human HCT116 cells by MTT assay. The class given is functional, cell-based. The method, boiled down: as §2
In the next data set the test system is MKN-28. Description: Antiproliferative activity against human MKN28 cells by MTT assay. Type of data set: functional, cell-based. The procedure, abridged: as §2
The test system of the next data set is MDA-MB-231. Description: Antiproliferative activity against human MDA-MB-231 cells by MTT assay. Type of data set: functional, cell-based. The procedure, abridged: as §2
Another data set concerns MDA-MB-468. Description: Antiproliferative activity against human MDA-MB-468 cells by MTT assay. The class given is functional, cell-based. The procedure, abridged: as §2
Data set [7] in a line: Antiproliferative activity against mouse B16-BL6 cells by MTT assay. Type of data set: functional, cell-based. The procedure, abridged:
as §2

A further data set deals with P388. Put plainly: Antiproliferative activity against mouse P388 cells by MTT assay. Type of data set: functional, cell-based. The method, boiled down: as §2

Values after ≈ are worked out from the molar mass of the structure shown. A value given as a limit tells only on which side of the number the result lay.

Sequence of Cyclin-dependent kinase 4 (P11802 whole entry): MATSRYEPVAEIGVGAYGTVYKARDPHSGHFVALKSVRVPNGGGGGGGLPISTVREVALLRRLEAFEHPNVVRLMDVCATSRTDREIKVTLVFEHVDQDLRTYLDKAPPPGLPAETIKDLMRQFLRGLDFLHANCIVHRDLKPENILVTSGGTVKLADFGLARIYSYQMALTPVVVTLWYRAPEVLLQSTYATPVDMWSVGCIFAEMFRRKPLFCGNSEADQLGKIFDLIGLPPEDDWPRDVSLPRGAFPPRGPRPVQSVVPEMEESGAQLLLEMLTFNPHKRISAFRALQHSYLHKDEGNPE

A word on the IC50: it is the concentration that gives 50% inhibition. Lower therefore signals inhibition by little substance. Take `Cc1csc2ncnc(N/N=C\c3cccs3)c12`: the IC50 in data set [1] and in data set [2] was above 72.9 µM throughout.

Turning to `CC(C)(C)c1cc2c(N/N=C\c3cccc(CN)n3)ncnc2s1`, the IC50 in data set [1] was 1.73 µM; in data set [2], 10.6 µM; in the data set with HCT-116 [3], 0.059 µg/mL (≈ 0.173 µM); in the data set on PC-6, 0.036 µg/mL (≈ 0.106 µM).

For orientation: solubility means the concentration that dissolves in the medium under given conditions. Low values mean little dissolved substance, high ones much dissolved substance. `CC(C)c1cc2c(N/N=C\c3cccs3)ncnc2s1`: the concentration for half-maximal inhibition (IC50) in data set [1] is 0.165 µM; in [2], 1.16 µM. The molecule also displayed a solubility in data set [4] below 0.1 µg/mL.

As for `Cc1cccc(/C=N\Nc2ncnc3sc(C(C)(C)C)cc23)n1`, the 50% inhibitory concentration (IC50) in data set [1] is 1.6 µM; in data set [2] it was 21.2 µM; with HCT-116 [3] it was 0.268 µg/mL (≈ 0.823 µM); in the data set on PC-6 it was 0.258 µg/mL (≈ 0.793 µM).

In the case of `CCc1c(C)sc2ncnc(N/N=C\c3cccs3)c12`, the values for the IC50 in data set [1] and in data set [2] were 52.9 µM and 39.7 µM, respectively.

Consider `CC(C)(C)c1cc2c(N/N=C\c3cccc(CN4CCOCC4)n3)ncnc2s1`, for which the IC50 in [1] is 0.414 µM; in [2] it was 13.4 µM; in the data set with HCT-116 [3] it was 0.363 µg/mL (≈ 0.884 µM); in the data set on PC-6, 0.261 µg/mL (≈ 0.636 µM).

On to `C/C(=N/Nc1ncnc2sc(C(C)C)cc12)c1cccs1`, for which the results for the IC50 in data set [1] and in [2] were 8.85 µM and 28.1 µM, respectively.

For `CCc1cc2c(N/N=C\C(C)(C)C)ncnc2s1`, the IC50 was 16.8 µM in [1], 14.5 µM in [2], 1.66 µg/mL (≈ 6.33 µM) in the data set on HCT-116 [3] and 1.55 µg/mL (≈ 5.91 µM) in the data set with PC-6.

Turning to `CCc1cc2c(N/N=C\c3cccs3)ncnc2s1`, the IC50 was 2.6 µM in data set [1]; 3.81 µM in data set [2]; 1.61 µg/mL (≈ 5.58 µM) in the data set on HCT-116 [3]; 0.566 µg/mL (≈ 1.96 µM) in the data set on PC-6; 1.36 µg/mL (≈ 4.72 µM) with WiDr; 1.12 µg/mL (≈ 3.88 µM) in the data set on DLD-1. The IC50 in the data set with HCT-116 [5] is 1.21 µg/mL (≈ 4.2 µM); in the data set on HCT-116 [6], 1.34 µg/mL (≈ 4.65 µM); in the data set with MKN-28, 2.86 µg/mL (≈ 9.92 µM); in the data set on MDA-MB-231 it was 1.87 µg/mL (≈ 6.48 µM); in the data set with MDA-MB-468, 0.048 µg/mL (≈ 0.166 µM); in data set [7], 2.44 µg/mL (≈ 8.46 µM). Besides, the IC50 in the data set on P388 was determined as 1.01 µg/mL (≈ 3.5 µM).

Take `CC(C)(C)c1cc2c(N/N=C\c3cccnc3)ncnc2s1`: the half-maximal inhibitory concentration (IC50) was 1.61 µM in [1], 1.8 µM in data set [2] and 1.45 µg/mL (≈ 4.66 µM) in the data set on PC-6.

For `CC(C)(C)c1cc2c(N/N=C\c3cccs3)ncnc2s1`, the IC50 is 0.379 µM in [1] and 1.77 µM in data set [2].

Turning to `CNCc1cccc(/C=N\Nc2ncnc3sc(C(C)(C)C)cc23)n1`, the half-inhibitory concentration (IC50) in data set [1] is 0.705 µM; in data set [2] it was 20 µM; in the data set on HCT-116 [3], 0.185 µg/mL (≈ 0.522 µM); in the data set on PC-6 it was 0.189 µg/mL (≈ 0.533 µM); in the data set on WiDr, 0.263 µg/mL (≈ 0.742 µM); in the data set on DLD-1, 0.221 µg/mL (≈ 0.623 µM). The 50% inhibitory concentration (IC50) in the data set on HCT-116 [5] worked out at 0.29 µg/mL (≈ 0.818 µM); in the data set on HCT-116 [6], 0.269 µg/mL (≈ 0.759 µM); in the data set with MKN-28, 0.686 µg/mL (≈ 1.94 µM); with MDA-MB-231 it was 0.279 µg/mL (≈ 0.787 µM); with MDA-MB-468 it was 0.159 µg/mL (≈ 0.449 µM); in [7], 0.379 µg/mL (≈ 1.07 µM). Also, the IC50 with P388 was 0.131 µg/mL (≈ 0.37 µM).

In the case of `CC(C)c1cc2c(N/N=C\c3ccncc3)ncnc2s1`, the IC50 is 0.807 µM in data set [1], 1.11 µM in [2] and above 10 µg/mL in the data set with PC-6.

As for `CCc1cc2c(N/N=C\C3CC3)ncnc2s1`, the half-maximal inhibitory concentration (IC50) is 13 µM in data set [1] and 16.6 µM in [2].

For the origin of these results see ChEMBL document CHEMBL1149082, “Discovery of novel thieno[2,3-d]pyrimidin-4-yl hydrazone-based inhibitors of Cyclin D1-CDK4: synthesis, biological evaluation, and structure-activity relationships” (Bioorg Med Chem Lett, 2009).
